PTEN del growth = PTEN-deleted cell growth suppression; actives 1.2% (n = 140,000); viability, % at 10 µM; HCT116 PTEN-null viability, CellTiter-Glo, 60 h; stronger effect = lower value;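 active means viability at or below a set limit, 4 SD under the median of all tested compounds, cut at about 3.7% in these data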;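 further: PTEN knockout HCT116 line with beta catenin targeted HCT116 as companion control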
H69AR growth 86K = growth inhibitors of human H69AR lung tumor cells | H69AR lung tumor viability, ATP luminescence, 72 h; stronger effect = lower value | viability, % at 10 µM | actives 6% (n = 85,000);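 active means viability at or below 40%; inactive means viability above 40%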;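 further: multidrug resistant small cell line overexpressing MRP-1 efflux transporter; 100% = mean luminescence of untreated control wells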
bCat KO growth = beta-catenin-lacking colon tumor cell growth suppression. HCT116 beta-catenin knockout viability, CellTiter-Glo, 60 h; stronger effect = lower value. viability, % at 10 µM. actives 1.5% (n = 140,000). AID 818;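 active means viability at or under a set limit, the compound median less 4 SD, cut at about 6% in these data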;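 further: 0% = Hyamine 1622 control at 20 µM and 100% = untreated cell control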
HUVEC inhibit = human endothelial cell proliferation inhibition. HUVEC proliferation, CellTiter-Glo luminescence, 72 h; stronger effect = lower value. viability, % at 10 µM (by protocol). actives 1.1% (n = 86,000). AID 648;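 active means viability at or below 30%; inactive means viability above 30%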;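 further: 100% = median luminescence of DMSO-only cell control wells on each plate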
Lung fibro prol = blocks proliferation of human lung fibroblasts | LL 47 human lung fibroblast viability, ATP luminescence; stronger effect = lower value | viability, % at 10 µM | actives 1.1% (n = 85,000);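 active means viability at or below 50% in the single dose screen; inactive means viability above 50%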;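 further: compound exposure lasted 72 h before the ATP readout; 100% = median luminescence of untreated cell-only wells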
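test system = LL 47 human lung fibroblasts | amount = 1,150 fibroblasts seeded per well | medium = 15% FBS in IMEM | times = overnight cell rest, 72 h compound treatment at 37 °C | measured by = CellTiter-Glo luminescence measuring cellular ATP | read-out = viability percentage against median untreated-cell control | benchmarks = cell-only wells, no compound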
An asterisk follows results filed as active; nt = no result shown. The entries come from a sample that favours hits as a whole.

SMILES	PTEN del growth	H69AR growth 86K	bCat KO growth	HUVEC inhibit	Lung fibro prol
Cc1c(C(=O)N2CCc3ccccc32)cnn1C	105.1	nt	92.9	nt	nt
CC1(C)NC(=O)N(CC(=O)OCC(=O)Nc2cc(S(=O)(=O)N3CCCCCC3)ccc2Cl)C1=O	95.2	nt	104.5	nt	nt
O=C(Cc1cccs1)Nc1cc(SCCO)cc([N+](=O)[O-])c1	87.0	nt	96.3	nt	nt
C/C(Cn1nc([N+](=O)[O-])cc1C)=N\NC(=O)COc1c(Cl)cc(Cl)cc1Cl	92.9	nt	79.0	nt	nt
O=C(CSc1ccc2ccccc2c1)Nc1ncccn1	94.4	nt	96.6	nt	nt
CC(=O)Nc1nc2ccccc2n1CCN1CCOCC1	105.5	nt	94.0	nt	nt
COc1ccc(C(=O)Nc2nc3c(s2)CCCC3)cc1S(=O)(=O)N1CCCc2ccccc21	44.4	nt	50.6	nt	nt
O=C(c1ccc2c(=O)n(Cc3ccc4c(c3)OCO4)c(=S)[nH]c2c1)N1CCCCC1	64.8	34.6*	79.7	72.9	93.0
COc1cc([C@@H]2c3cc4c(cc3[C@H](O)[C@H]3COC(=O)[C@H]23)OCO4)cc(OC)c1OC	13.4	36.0*	14.8	45.9	52.5
O=C(Nc1nnc(COc2ccccc2)s1)C1CCN(S(=O)(=O)c2ccc(Cl)cc2)CC1	86.6	33.0*	88.9	77.1	80.5
Cc1cc(-c2nn3c(-c4ccccc4)nnc3s2)c2ccccc2n1	57.8	77.2	67.1	77.0	99.2
Cc1cc(OCC(=O)NC(C)C)cc(C)c1Cl	101.6	91.7	81.2	105.1	101.7
Nc1nc(Nc2ccc(Cl)cc2)nc2ccccc12	22.0	21.0*	16.9	56.3	80.7
Cc1ccc(Cl)cc1N1CCN(C(=O)C2CCN(S(=O)(=O)c3c(C)nn(C)c3C)CC2)CC1	43.8	25.0*	54.2	62.9	90.3
Cc1cccn2c(=O)c3cc(C(=O)N4CCc5ccccc54)n(C)c3nc12	nt	25.3*	nt	60.0	91.0
COc1cccc(N2CCN(S(=O)(=O)c3ccc4nc(-c5ccccc5)[nH]c4c3)CC2)c1	89.6	12.9*	81.3	60.0	96.6
COc1ccc(S(=O)(=O)Nc2ccccc2C(F)(F)F)cc1	93.2	89.1	102.9	93.4	102.1
CCCCn1c(SCC(=O)N2CCOCC2)nnc1-c1cccs1	95.0	nt	83.8	nt	nt
CC(=O)N(Cc1ccc(F)cc1)C1=C(NCCc2ccccc2)C(=O)c2ccccc2C1=O	2.3*	1.2*	1.9*	4.3*	1.8*
CCOC(=O)N1CCC(Nc2c(N3CCN(c4cc(Cl)ccc4C)CC3)c(=O)c2=O)CC1	59.0	64.0	63.0	82.4	89.9
O=C(Oc1ccnc2cc(Cl)ccc12)N1CCCCCC1	59.9	25.9*	59.7	113.8	87.6
CC1(C)Cc2nc3sc4c(SCC(=O)NCc5ccco5)ncnc4c3cc2CO1	97.3	25.6*	105.5	74.7	61.8
Cc1ccc(C2NC(=S)NC3=C2C(=O)CC(C)(C)C3)cc1 (stereo not drawn)	85.5	nt	76.3	nt	nt
CCOc1ccc(-c2cc(CCCC(=O)Nc3cccc(OC)c3)no2)cc1	21.3	22.8*	20.2	68.4	55.3
CCCn1c2ccc(/C(C)=N\O)cc2c2cc(/C(C)=N/O)ccc21	71.6	27.1*	80.0	82.5	89.8
SMILES	PTEN del growth	H69AR growth 86K	bCat KO growth	HUVEC inhibit	Lung fibro prol
Cc1[nH]n(-c2ccccc2)c(=O)c1/C=N/O	99.7	nt	105.5	nt	nt
COc1ccc2c(c1)c(=O)oc1cc(OCC(=O)N3CCc4ccccc4C3)ccc12	83.8	28.8*	89.6	56.0	97.0
CCC(C)(C)NC(=O)C(c1ccccc1)N(Cc1cccs1)C(=O)Cn1nnc2ccccc21 (stereo not drawn)	nt	65.4	nt	97.2	107.1
OC1CN=C2CCCc3c2n(c2ccc(Cl)cc32)C1 (stereo not drawn)	71.4	83.6	70.9	106.1	99.9
COc1ccc2c(c1OC)C(=O)N1N=C(c3ccc(Cl)cc3)CC21 (stereo not drawn)	86.2	nt	91.6	nt	nt
CCC(/C=C1\Sc2ccc(OC)cc2N1CCO)=C\c1sc2ccc(OC)cc2[n+]1CCO	0.9*	nt	2.5*	nt	nt
Cc1cc(C(=O)O)c2ccccc2n1	93.3	101.1	117.9	98.2	101.2
COc1ccc(CNC(=O)c2ccc(-c3ccccc3)cc2)cc1	95.9	nt	101.7	nt	nt
Cc1ccc(C2SCCN2C(=O)c2ccc([N+](=O)[O-])cc2)cc1 (stereo not drawn)	84.2	nt	90.4	nt	nt
C(=C1/CCCC2=C1Nc1ncnn1C2c1ccccc1)/c1ccccc1 (stereo not drawn)	1.5*	0.8*	1.5*	12.9*	4.1*
CC(C)[C@H](NC(=O)[C@H](CC(=O)O)NC(=O)[C@H](CCCCN)NC(=O)[C@@H](N)CCCN=C(N)N)C(=O)N[C@@H](Cc1ccc(O)cc1)C(=O)O	101.2	nt	95.0	nt	nt
CCOc1ccc(C(=O)Nc2cc(C)c3c(=O)oc4ccccc4c3n2)cc1	90.9	18.9*	82.9	26.4*	68.6
